In ChEMBL document CHEMBL4513216, “Probing the Open Global Health Chemical Diversity Library for Multistage-Active Starting Points for Next-Generation Antimalarials” (ACS Infect Dis, 2020) one finds cytotoxicity data, which are given here for 98 molecules.

The series is described as follows: Toxicity liver stage against HepG2, at 10uM. On the set-up: test concentration 10 uM, cell line HepG2-A16-CD81EGFP. The conditions noted are these: human, HepG2-A16-CD81EGFP cells; read-out: INHIBITION
The series is classed as cell-based. The gist of the method: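 Uninfected HepG2-A16-CD81EGFP cells, 3 × 10^3 per well, 1536-well, plated on prespotted compound at 10 μM final, parasite-free screening media added to match infected plates; puromycin 10 μM positive, DMSO 0.5% negative; run in parallel with 48 h PbLuc assay at 37 °C, 5% CO2; viability by CellTiter-Glo luminescence, normalized to controls.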
In the case of `CCNC(=O)NC[C@H]1COCc2nc3cc(OC)ccc3n21`, the cytotoxicity at 10 µM was -2.3%.

As for `Cc1ccn(CCC(=O)NCCc2ccco2)n1`, the cytotoxicity at 10 µM was -4.81%.

Consider `O=C1COc2ccc(S(=O)(=O)NCCC3=CCCCC3)cc2N1`, for which the cytotoxicity at 10 µM was 5.42%.

Turning to `Cc1cccc(NC(=O)Nc2c[nH]c(=O)[nH]c2=O)c1C`, the cytotoxicity at 10 µM was 8.2%.

Regarding `Cc1ccc2c(c1)C(=O)CC1(CCN(Cc3ccccc3)CC1)O2`, the cytotoxicity at 10 µM turned out to be 2.81%.

With `COc1ccc2c(c1)[nH]c1c(N(C)CC3OCCO3)ncnc12`, the cytotoxicity at 10 µM was found to be 18.2%.

Consider `COc1ccc(N2CCN(C(=O)c3cc(=O)c(OC)c[nH]3)CC2)cc1`, for which the cytotoxicity at 10 µM is -0.244%.

On to `O=C(Cc1cccc(F)c1)N1CCc2ncnc(N3CCCC3)c2CC1`, for which the cytotoxicity at 10 µM was -4.9%.

Take `CN1CC[C@]2(CN(C(=O)c3ccc[nH]3)C[C@H]2c2ccccc2)C1=O`: the cytotoxicity at 10 µM turned out to be 11.6%.

For the molecule `CN(C)c1ncnc2c1CCN(c1cccc(F)c1)CC2`, the cytotoxicity at 10 µM worked out at 18.5%.

With `CCOCc1ncn2c1CN(S(=O)(=O)c1cccc(C)c1)CC2`, the cytotoxicity at 10 µM was -1.33%.

Regarding `CCc1c(C)n(C)c2nc3ccccc3n2c1=O`, the cytotoxicity at 10 µM was 5.94%.

For the molecule `O=C(Cn1cc(-c2ccccc2)ncc1=O)Nc1nccs1`, the cytotoxicity at 10 µM was -4.83%.

With `Cc1ccc2nc(C3CCN(CCO)CC3)nn2c1`, the cytotoxicity at 10 µM was -1.23%.

On to `O=C(NCC1OCCc2cn(CC3CC3)nc21)c1ccsc1` (stereo not drawn), for which the cytotoxicity at 10 µM came out at 6.69%.

With `CCn1ccc(-c2nnc(SCC(=O)NCC(C)C)n2CC)n1`, the cytotoxicity at 10 µM was 5.44%.

Consider `O=C(NCc1ccccc1Cl)c1[nH]nc2c1CS(=O)(=O)CC2`, for which the cytotoxicity at 10 µM was -0.908%.

Regarding `COc1ccc(Nc2nc3c(C)nn(C)c3c(=O)n2C)c(OC)c1`, the cytotoxicity at 10 µM is -6.89%.

In the case of `O=C(CN1CCC2(CC1)NC(=O)c1cc(Br)ccc1N2)NC1CC1`, the cytotoxicity at 10 µM was 4.79%.

Regarding `CN(C)C(=O)Cn1c(C2CC2)c(CN2CCOCC2)c2cccnc21`, the cytotoxicity at 10 µM was -3.99%.

Take `Cc1cnc(CC2COCCN(C(=O)c3cncnc3)C2)cn1` (stereo not drawn): the cytotoxicity at 10 µM turned out to be 0.187%.

For the molecule `NC(=O)c1ccccc1Oc1cccc(C2CCCNC2)n1` (stereo not drawn), the cytotoxicity at 10 µM came out at 5.19%.

As to `CN1CC(=O)N(C2CCNC2)Cc2c(NC3CCCC3)ncnc21` (stereo not drawn), the cytotoxicity at 10 µM turned out to be 9.46%.

As for `Cc1ccc(C(=O)NCCS(=O)(=O)Cc2ccccc2)c(C)c1`, the cytotoxicity at 10 µM is -5.09%.

Turning to `O=C(NC1CCc2nccn2C1)c1ccc(OCC2CC2)nc1` (stereo not drawn), the cytotoxicity at 10 µM amounted to 4.36%.

For the molecule `C1CCN(CCN2CCCCC2C2OCCO2)CC1` (stereo not drawn), the cytotoxicity at 10 µM is 3.19%.

Turning to `O=C(CCOCc1ccccc1)NS(=O)(=O)N1CCOc2ccccc21`, the cytotoxicity at 10 µM came out at 9.15%.

Turning to `CC(C)CNC(=O)c1ccc(NC(=O)NC(C)c2ccccn2)cc1` (stereo not drawn), the cytotoxicity at 10 µM came out at 5.26%.

Regarding `CCCNC(=O)c1ccc(NC(=O)NC(C)c2ccccn2)cc1` (stereo not drawn), the cytotoxicity at 10 µM was determined as 9.15%.

Consider `CCc1cccnc1NCc1cnc(N2CCOCC2)nc1`, for which the cytotoxicity at 10 µM came to 1.03%.

On to `NC(=O)CC1CCCN(c2cncc(SCc3ccccc3)n2)C1` (stereo not drawn), for which the cytotoxicity at 10 µM amounted to 11%.

Consider `CCOC(=O)c1ccc(CNC(=O)c2ccc(Cl)cn2)o1`, for which the cytotoxicity at 10 µM is 6.72%.

In the case of `O=C(NCC1CC(=O)N(CCc2ccccc2)C1)c1c(F)cccc1F` (stereo not drawn), the cytotoxicity at 10 µM came to 9.52%.

For `CCCn1cc(NC(=O)c2ccc(NC(=O)NC3CC3)cc2)ccc1=O`, the cytotoxicity at 10 µM stood at 1.93%.

Regarding `CC(C)(O)CSCCNCc1ccc(Cl)c2cccnc12`, the cytotoxicity at 10 µM was -8.87%.

Regarding `Cc1cnn(CCNCc2ccc(S(C)(=O)=O)cc2)c1`, the cytotoxicity at 10 µM worked out at 7.55%.

Regarding `CCOCC(=O)Nc1cccc(Oc2ccccn2)c1`, the cytotoxicity at 10 µM was -2.41%.

Turning to `CS(=O)(=O)CCOCCNc1ccc(C(F)(F)F)cc1C#N`, the cytotoxicity at 10 µM stood at 2.31%.

Take `COc1cc(C(C)=O)ccc1SCC(=O)Nc1cc(C)n[nH]1`: the cytotoxicity at 10 µM stood at 9.83%.

Consider `CC(C)OCCSCc1nnc(-c2cccc(F)c2)o1`, for which the cytotoxicity at 10 µM came out at 9.45%.

As for `CCOC(C)c1nc(Cn2cc(-n3cccc3)cn2)cs1` (stereo not drawn), the cytotoxicity at 10 µM is 3.81%.

Take `Cc1ncsc1CN(C)C(=O)C(CC(C)C)N1CCCCC1=O` (stereo not drawn): the cytotoxicity at 10 µM came out at 3.28%.

Consider `Cn1cnnc1-c1cncc(NCc2ccccc2Br)c1`, for which the cytotoxicity at 10 µM turned out to be 6.53%.

Consider `CN(C)c1ncc(CNS(=O)(=O)c2cccc3ccccc23)n1C`, for which the cytotoxicity at 10 µM stood at 8.32%.

On to `CS(=O)(=O)NC(=O)CCc1cccc(OC2CCCC2)c1`, for which the cytotoxicity at 10 µM is -5.01%.

`COc1ccccc1S(=O)(=O)Nc1cnc(O)cc1C`: the cytotoxicity at 10 µM is -13.2%.

In the case of `COc1ccc(C(=O)NCCCC2(C3OCCO3)CCOCC2)cc1`, the cytotoxicity at 10 µM came to 3.05%.

Consider `COc1ccccc1CNC(C)c1cnc2cc(C)nn2c1C` (stereo not drawn), for which the cytotoxicity at 10 µM came to 8.32%.

For the molecule `Cc1cc(C(=O)N2CCCC2)ccc1NCCOCC(F)(F)F`, the cytotoxicity at 10 µM came to 0.608%.

On to `CN1CCN(Cc2cccc(NCc3ncc[nH]3)c2)CC1`, for which the cytotoxicity at 10 µM was -6.44%.

For `COCc1nc2n(n1)CCCC2Nc1nc(C2CC2)ns1` (stereo not drawn), the cytotoxicity at 10 µM came out at 17%.

As for `Cc1ccc(C(O)CNC(=O)NCc2nc(C)cs2)cc1` (stereo not drawn), the cytotoxicity at 10 µM is -13.3%.

On to `Cn1cc(CC2CCN(C(=O)NCCc3cccc(O)c3)C2)cn1` (stereo not drawn), for which the cytotoxicity at 10 µM worked out at 1.05%.

As to `O=C([C@H]1CC[C@@H]2[C@@H](CCN2c2ncccn2)O1)N1CCCCO1`, the cytotoxicity at 10 µM was determined as 6.46%.

On to `O=C(Cc1ccc(F)cc1)N1CCn2cc(Cn3cncn3)nc2C1`, for which the cytotoxicity at 10 µM is -74%.

Turning to `COc1cc2nc(NCCN3CCNC3=O)cc(C)c2cc1OC`, the cytotoxicity at 10 µM was -0.454%.

Take `Cc1nnc(SCCNC(=O)c2cc(S(N)(=O)=O)ccc2F)s1`: the cytotoxicity at 10 µM was -1.4%.

In the case of `CCN(Cc1ccc2cccc(O)c2n1)CC1CCCO1` (stereo not drawn), the cytotoxicity at 10 µM is -4.02%.

On to `CC(C)Cc1nc(CN2CCC3(CCCO3)CCC2=O)no1` (stereo not drawn), for which the cytotoxicity at 10 µM was 1.95%.

Take `Cc1cnc(NC(=O)c2cccc(CN(C)Cc3snnc3C)c2)s1`: the cytotoxicity at 10 µM was found to be 16.3%.

For the molecule `O=C(CSc1ccccc1)Nc1cnn(CC(=O)N2CCCO2)c1`, the cytotoxicity at 10 µM is -0.969%.

On to `Cc1cccc(-c2cc(-c3c(C)nn(CCO)c3C)c(C#N)c(N)n2)c1`, for which the cytotoxicity at 10 µM turned out to be 20.2%.

On to `COCC(=O)N1CCN(S(=O)(=O)c2cccs2)[C@H]2CS(=O)(=O)C[C@H]21`, for which the cytotoxicity at 10 µM turned out to be 1.44%.

With `CC(C)=CCN1CCNC(=O)C1CC(=O)N1CCc2sccc2C1` (stereo not drawn), the cytotoxicity at 10 µM stood at 0.429%.

Regarding `CC(C)c1cc(NCC(O)c2ccccn2)n2nccc2n1` (stereo not drawn), the cytotoxicity at 10 µM came to 13%.

For `COCC(=O)N1CCCC(C(=O)N(C)CCn2ccnc2C)C1` (stereo not drawn), the cytotoxicity at 10 µM amounted to 0.707%.

For `CCn1cc(CN(C)C(=O)C(c2ccccc2C)N(C)C)cn1` (stereo not drawn), the cytotoxicity at 10 µM was 0.0381%.

With `O=C1CCCN1CCCNCc1cc(O)c2cccc(Cl)c2n1`, the cytotoxicity at 10 µM came out at 4.05%.

Regarding `O=C(c1ccc2c(c1)CCO2)N1CCN(c2ccc(Cl)cn2)CC1`, the cytotoxicity at 10 µM was determined as 9.56%.

Regarding `CSCC[C@H](N)C(=O)N1CC(Oc2ccccc2C)C1`, the cytotoxicity at 10 µM turned out to be 0.897%.

With `COc1cccc(-c2cc(C(=O)NCCn3nc(C)nc3C)[nH]n2)c1`, the cytotoxicity at 10 µM is -2.77%.

With `C[C@@H]1CN(CCC(=O)N(C)Cc2ccccc2)CC[C@@]1(O)C1CCC1`, the cytotoxicity at 10 µM amounted to 2.89%.

`CS(=O)(=O)CCN1CCC2(CCCN(C3CCOCC3)C2=O)C1` (stereo not drawn): the cytotoxicity at 10 µM is -5.65%.

As to `COc1ncc(-c2nccn2CCN(C)C)cn1`, the cytotoxicity at 10 µM is -17.4%.

As to `CC(=O)NC(C)CC(=O)NCc1cccnc1Oc1ccccc1C` (stereo not drawn), the cytotoxicity at 10 µM amounted to 11.4%.

As for `COc1cccc(N2CCN(C(=O)C(O)c3cccc(Cl)c3)CC2=O)c1` (stereo not drawn), the cytotoxicity at 10 µM is -11.2%.

Turning to `CC(=O)N(Cc1ncc(C(C)C)o1)C1CCN(CCn2cncn2)C1` (stereo not drawn), the cytotoxicity at 10 µM was -11.3%.

In the case of `Cc1ncc(C(=O)NCCNC(=O)Cc2cccc(F)c2)s1`, the cytotoxicity at 10 µM was -4.53%.

For the molecule `Cc1nc(CN2CCCC(N(C)CCOCC(F)(F)F)C2)no1` (stereo not drawn), the cytotoxicity at 10 µM was -4.92%.

For `O=C(Nc1cnn(CCN2CCOCC2)c1)c1ccccc1Cl`, the cytotoxicity at 10 µM is -5.81%.

With `CC(Cn1ccnc1)NC(=O)N1CCN(Cc2ccco2)CC1` (stereo not drawn), the cytotoxicity at 10 µM is -2.07%.

For the molecule `CC(C)OCCN1CCC(C(=O)c2cc(F)ccc2F)CC1`, the cytotoxicity at 10 µM is -8.63%.

On to `CCc1nc2n(n1)CC(NCC(=O)Nc1oc(C)c(C)c1C#N)CC2` (stereo not drawn), for which the cytotoxicity at 10 µM was -8.84%.

As for `CCOc1ccnc(N2CCN(C(=O)c3ccoc3C)CC2)n1`, the cytotoxicity at 10 µM was -0.463%.

Take `Cc1ccc(-c2nc(CN3CCOC(Cn4cccn4)C3)no2)cc1` (stereo not drawn): the cytotoxicity at 10 µM is -8.93%.

With `CCc1nc(CN(C(C)=O)C2CCN(Cc3csc(C)n3)C2)no1` (stereo not drawn), the cytotoxicity at 10 µM is -12.8%.

Turning to `COc1ncccc1CNC(=O)NCc1ccco1`, the cytotoxicity at 10 µM is -12.8%.

Turning to `CC(C)C(=O)NC1CCCN(C(=O)c2cc3ccccc3cc2O)C1` (stereo not drawn), the cytotoxicity at 10 µM was -4.14%.

For `CNc1cc2c(nn1)CCN(C(=O)c1cccc3c1OCO3)C2`, the cytotoxicity at 10 µM was -10.6%.

Consider `CC(C)c1ncc2c(n1)CN(Cc1cccc(OCC(N)=O)c1)CC2`, for which the cytotoxicity at 10 µM is -7.44%.

`COc1ccc(C(=O)N2CCC(Nc3cccnn3)CC2)c(OC)c1`: the cytotoxicity at 10 µM was found to be 4.67%.

For `CCNC(c1ccc(OC)cc1)c1cccnc1` (stereo not drawn), the cytotoxicity at 10 µM was -3.54%.

In the case of `COc1ccc(CNCc2c(C)nn(C)c2N2CCOCC2)cc1`, the cytotoxicity at 10 µM is -1.32%.

For `CN(C)C(=O)N1CCC2(CC1)NC(=O)c1ccccc12`, the cytotoxicity at 10 µM was -10.1%.

As to `N#Cc1ccc(C(=O)N2CC[C@H]3[C@H]2CCN3CC2CCOCC2)cc1`, the cytotoxicity at 10 µM is -5.19%.

As for `c1ccn(Cc2nnc3n2CCCN(Cc2ccoc2)C3)c1`, the cytotoxicity at 10 µM stood at 0.993%.

Take `Fc1cnc(N2CCO[C@H]3CN(CC4CCCC4)C[C@H]32)nc1`: the cytotoxicity at 10 µM is -9.39%.

Regarding `Cc1cc(N2CCN(C(=O)[C@@H]3C[C@H]4C=C[C@@H]3C4)CC2)nc2ccccc12`, the cytotoxicity at 10 µM was -5.71%.
